ChEMBL document CHEMBL3808325, “Discovery and Optimization of Macrocyclic Quinoxaline-pyrrolo-dihydropiperidinones as Potent Pim-1/2 Kinase Inhibitors” (ACS Med Chem Lett, 2016)
Values after ≈ are worked out from the molar mass of the structure shown.

Assays:
Mus musculus [1] = assay: Toxicity in human KMS-12-BM cells xenografted SCID-beige mouse assessed as drug tolerability at 10 to 100 mg/kg, po qd; type: organism-based; details: in vivo
Procedure, shortened: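 Tolerability followed in KMS-12-BM xenograft mice given oral doses once daily at 10, 25, 50 or 100 mg/kg over a 16-day efficacy study. Body weight monitored throughout.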

Rattus norvegicus = assay: Clearance in Sprague-Dawley rat at 2 mg/kg, iv relative to hepatic blood flow; type: ADME, organism-based, Liver; details: in vivo
Procedure, shortened: (§1)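 Pharmacokinetics in male Sprague–Dawley rats. Clearance also expressed as a percentage of liver blood flow. Oral bioavailability determined.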

[2] = target: Serine/threonine-protein kinase pim-1 (Homo sapiens, UniProt P11309); assay: Inhibition of human full-length Pim1 expressed in Escherichia coli assessed as phosphorylation of biotinylated BAD peptide at Ser-112 preincubated for 30 mins followed by substrate addition measured after 1 hr by HTRF assay
Sequence of Serine/threonine-protein kinase pim-1 (P11309 whole entry): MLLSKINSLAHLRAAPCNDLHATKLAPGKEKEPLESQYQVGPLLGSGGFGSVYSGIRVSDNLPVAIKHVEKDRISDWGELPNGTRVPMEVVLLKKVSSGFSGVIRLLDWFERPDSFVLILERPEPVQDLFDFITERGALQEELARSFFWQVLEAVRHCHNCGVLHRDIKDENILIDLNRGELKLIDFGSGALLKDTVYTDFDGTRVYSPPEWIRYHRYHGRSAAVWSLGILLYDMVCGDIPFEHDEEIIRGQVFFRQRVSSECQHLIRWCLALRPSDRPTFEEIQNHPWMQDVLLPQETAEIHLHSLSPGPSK

[3] = Equilibrium solubility of compound in PBS by HPLC analysis; type: physicochemical
[4] = target: Dual specificity protein kinase CLK1 (Homo sapiens) (UniProt P49759); assay: Inhibition of human CLK1 assessed as remaining enzyme activity at 1 uM by KINOMEscan assay
Sequence of Dual specificity protein kinase CLK1 (Homo sapiens) (P49759 whole entry, looked up): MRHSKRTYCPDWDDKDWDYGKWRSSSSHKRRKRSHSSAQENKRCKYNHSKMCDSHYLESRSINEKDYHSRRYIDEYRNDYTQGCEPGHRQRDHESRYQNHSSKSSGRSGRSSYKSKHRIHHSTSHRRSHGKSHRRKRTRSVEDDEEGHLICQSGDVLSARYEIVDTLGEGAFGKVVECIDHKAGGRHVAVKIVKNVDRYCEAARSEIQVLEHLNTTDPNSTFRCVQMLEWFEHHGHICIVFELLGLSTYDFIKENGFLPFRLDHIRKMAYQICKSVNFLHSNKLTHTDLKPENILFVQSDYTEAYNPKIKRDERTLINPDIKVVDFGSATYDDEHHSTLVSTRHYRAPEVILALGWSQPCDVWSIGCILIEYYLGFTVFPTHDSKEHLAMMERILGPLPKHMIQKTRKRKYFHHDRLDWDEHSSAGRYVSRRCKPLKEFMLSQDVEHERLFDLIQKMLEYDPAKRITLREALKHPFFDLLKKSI
Procedure, shortened: (§2)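 scanMAX KINOMEscan panel of 392 nonmutant kinases, compound tested at 1 μM. Result expressed as percent of control (POC). S(10) and S(1) scores are the fraction of kinases with POC below 10% and below 1%.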

[5] = target: Dual specificity protein kinase CLK2 (Homo sapiens) (UniProt P49760); assay: Inhibition of human CLK2 assessed as remaining enzyme activity at 1 uM by KINOMEscan assay; procedure, shortened: as §2
Sequence of Dual specificity protein kinase CLK2 (Homo sapiens) (P49760 whole entry, looked up): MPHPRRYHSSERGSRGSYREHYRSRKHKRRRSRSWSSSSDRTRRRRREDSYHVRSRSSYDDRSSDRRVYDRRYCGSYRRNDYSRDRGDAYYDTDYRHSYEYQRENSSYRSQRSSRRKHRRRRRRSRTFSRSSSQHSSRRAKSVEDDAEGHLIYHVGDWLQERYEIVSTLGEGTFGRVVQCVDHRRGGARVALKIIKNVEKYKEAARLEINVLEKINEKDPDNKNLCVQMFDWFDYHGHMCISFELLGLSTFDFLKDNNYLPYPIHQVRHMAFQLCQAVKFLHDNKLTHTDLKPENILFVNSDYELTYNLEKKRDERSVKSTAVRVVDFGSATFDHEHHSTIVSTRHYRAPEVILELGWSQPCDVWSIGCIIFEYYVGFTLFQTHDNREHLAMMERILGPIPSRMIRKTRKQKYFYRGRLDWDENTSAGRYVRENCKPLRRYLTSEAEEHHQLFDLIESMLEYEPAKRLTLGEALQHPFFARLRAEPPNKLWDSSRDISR

[6] = target: Dual specificity tyrosine-phosphorylation-regulated kinase 1B (Homo sapiens) (UniProt Q9Y463); assay: Inhibition of human DYRK1B assessed as remaining enzyme activity at 1 uM by KINOMEscan assay; procedure, shortened: as §2
[7] = target: Homeodomain-interacting protein kinase 2 (Homo sapiens) (UniProt Q9H2X6); assay: Inhibition of human HIPK2 assessed as remaining enzyme activity at 1 uM by KINOMEscan assay; procedure, shortened: as §2
Sequence of Homeodomain-interacting protein kinase 2 (Homo sapiens) (Q9H2X6 whole entry, looked up): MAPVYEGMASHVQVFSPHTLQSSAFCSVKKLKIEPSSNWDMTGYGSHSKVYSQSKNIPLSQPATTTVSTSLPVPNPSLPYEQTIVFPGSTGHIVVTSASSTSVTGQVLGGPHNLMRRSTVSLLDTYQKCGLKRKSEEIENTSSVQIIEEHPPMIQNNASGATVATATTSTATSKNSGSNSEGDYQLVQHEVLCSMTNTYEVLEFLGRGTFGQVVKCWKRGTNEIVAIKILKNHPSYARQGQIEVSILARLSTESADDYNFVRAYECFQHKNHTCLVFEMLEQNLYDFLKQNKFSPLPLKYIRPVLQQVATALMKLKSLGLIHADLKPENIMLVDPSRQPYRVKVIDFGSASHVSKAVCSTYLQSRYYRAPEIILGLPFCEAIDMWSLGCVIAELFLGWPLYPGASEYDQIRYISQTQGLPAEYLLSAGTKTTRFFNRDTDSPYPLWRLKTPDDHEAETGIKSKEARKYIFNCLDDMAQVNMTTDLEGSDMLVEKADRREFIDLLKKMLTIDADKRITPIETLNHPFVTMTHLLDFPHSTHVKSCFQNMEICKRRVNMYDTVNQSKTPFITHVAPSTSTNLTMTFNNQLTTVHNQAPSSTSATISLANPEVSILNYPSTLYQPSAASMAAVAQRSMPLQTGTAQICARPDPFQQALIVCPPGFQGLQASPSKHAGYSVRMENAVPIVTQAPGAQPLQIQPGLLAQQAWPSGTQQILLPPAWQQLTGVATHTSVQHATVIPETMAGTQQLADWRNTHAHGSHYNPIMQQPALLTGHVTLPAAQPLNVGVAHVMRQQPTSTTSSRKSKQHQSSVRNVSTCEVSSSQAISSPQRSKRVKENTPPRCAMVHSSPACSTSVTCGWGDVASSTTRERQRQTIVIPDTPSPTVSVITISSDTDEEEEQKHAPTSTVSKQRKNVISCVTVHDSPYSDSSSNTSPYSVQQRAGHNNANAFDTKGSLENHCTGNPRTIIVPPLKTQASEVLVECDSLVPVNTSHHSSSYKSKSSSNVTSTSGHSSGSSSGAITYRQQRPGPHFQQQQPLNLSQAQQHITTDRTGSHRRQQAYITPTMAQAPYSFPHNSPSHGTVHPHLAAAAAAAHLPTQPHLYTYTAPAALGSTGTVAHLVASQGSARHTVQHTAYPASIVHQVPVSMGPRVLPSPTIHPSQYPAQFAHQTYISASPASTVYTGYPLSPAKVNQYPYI

[8] = target: Myosin light chain kinase family member 4 (Homo sapiens) (UniProt Q86YV6); assay: Inhibition of human MYLK4 assessed as remaining enzyme activity at 1 uM by KINOMEscan assay; procedure, shortened: as §2
[9] = target: Mitogen-activated protein kinase 15 (Homo sapiens) (UniProt Q8TD08); assay: Inhibition of human MAPK15 assessed as remaining enzyme activity at 1 uM by KINOMEscan assay; procedure, shortened: as §2
Sequence of Mitogen-activated protein kinase 15 (Homo sapiens) (Q8TD08 whole entry): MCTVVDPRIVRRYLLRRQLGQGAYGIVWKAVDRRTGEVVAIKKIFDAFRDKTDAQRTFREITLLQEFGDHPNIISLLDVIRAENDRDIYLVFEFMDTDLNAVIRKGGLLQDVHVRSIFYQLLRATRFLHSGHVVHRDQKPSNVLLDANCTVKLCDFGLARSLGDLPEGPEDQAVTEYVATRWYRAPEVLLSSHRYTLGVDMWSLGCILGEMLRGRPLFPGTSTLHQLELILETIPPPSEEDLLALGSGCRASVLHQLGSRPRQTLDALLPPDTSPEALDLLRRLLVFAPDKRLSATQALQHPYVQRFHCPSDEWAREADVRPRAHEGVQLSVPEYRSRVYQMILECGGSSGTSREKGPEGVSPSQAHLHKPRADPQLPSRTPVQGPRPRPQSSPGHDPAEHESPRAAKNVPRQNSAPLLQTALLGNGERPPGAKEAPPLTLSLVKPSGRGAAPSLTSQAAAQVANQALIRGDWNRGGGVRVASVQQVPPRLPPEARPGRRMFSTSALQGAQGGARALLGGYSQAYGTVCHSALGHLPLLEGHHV

[10] = target: Serine/threonine-protein kinase haspin (Homo sapiens) (UniProt Q8TF76); assay: Inhibition of human haspin assessed as remaining enzyme activity at 1 uM by KINOMEscan assay; procedure, shortened: as §2
[11] = target: Serine/threonine-protein kinase pim-2 (Homo sapiens, UniProt Q9P1W9); assay: Inhibition of human PIM2 assessed as remaining enzyme activity at 1 uM by KINOMEscan assay
Sequence of Serine/threonine-protein kinase pim-2 (Q9P1W9 whole entry, looked up): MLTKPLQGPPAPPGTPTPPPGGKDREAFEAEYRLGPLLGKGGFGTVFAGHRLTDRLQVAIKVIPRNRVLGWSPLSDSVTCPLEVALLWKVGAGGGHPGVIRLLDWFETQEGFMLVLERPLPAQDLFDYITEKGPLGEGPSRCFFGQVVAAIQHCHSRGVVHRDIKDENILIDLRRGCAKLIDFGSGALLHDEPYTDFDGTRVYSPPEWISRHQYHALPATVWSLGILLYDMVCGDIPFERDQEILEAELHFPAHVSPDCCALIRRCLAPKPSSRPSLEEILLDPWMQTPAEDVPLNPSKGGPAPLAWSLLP
Procedure, shortened: (§3)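 Profiled at 1 μM compound across a scanMAX KINOMEscan panel of 392 nonmutant kinases. Activity is reported as percent-of-control (POC). Panel-wide S(10) and S(1) selectivity scores are the fraction of kinases with POC below 10% and below 1%.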

[12] = target: Serine/threonine-protein kinase pim-3 (Homo sapiens) (UniProt Q86V86); assay: Inhibition of human PIM3 assessed as remaining enzyme activity at 1 uM by KINOMEscan assay; procedure, shortened: as §3
[13] = target: Casein kinase I isoform epsilon (Homo sapiens) (UniProt P49674); assay: Inhibition of full-length human CSNK1E expressed in bacterial system assessed as remaining enzyme activity at 1 uM by KINOMEscan assay; procedure, shortened: as §2
Sequence of Casein kinase I isoform epsilon (Homo sapiens) (P49674 whole entry, looked up, canonical isoform): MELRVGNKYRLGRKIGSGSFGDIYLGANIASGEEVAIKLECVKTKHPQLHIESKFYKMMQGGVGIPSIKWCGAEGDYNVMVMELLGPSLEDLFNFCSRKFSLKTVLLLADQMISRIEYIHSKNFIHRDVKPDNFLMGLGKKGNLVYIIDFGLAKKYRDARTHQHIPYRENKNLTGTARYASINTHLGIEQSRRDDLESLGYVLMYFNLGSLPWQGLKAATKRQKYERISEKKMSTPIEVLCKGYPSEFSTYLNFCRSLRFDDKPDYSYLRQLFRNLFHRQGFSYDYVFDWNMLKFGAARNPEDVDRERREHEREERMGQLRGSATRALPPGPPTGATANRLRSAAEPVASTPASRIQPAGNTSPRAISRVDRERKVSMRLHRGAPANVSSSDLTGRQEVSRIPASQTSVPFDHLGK

[14] = target: Casein kinase I isoform gamma-2 (Homo sapiens) (UniProt P78368); assay: Inhibition of full-length human CSNK1G2 expressed in bacterial system assessed as remaining enzyme activity at 1 uM by KINOMEscan assay; procedure, shortened: as §2
Sequence of Casein kinase I isoform gamma-2 (Homo sapiens) (P78368 whole entry, looked up, canonical isoform): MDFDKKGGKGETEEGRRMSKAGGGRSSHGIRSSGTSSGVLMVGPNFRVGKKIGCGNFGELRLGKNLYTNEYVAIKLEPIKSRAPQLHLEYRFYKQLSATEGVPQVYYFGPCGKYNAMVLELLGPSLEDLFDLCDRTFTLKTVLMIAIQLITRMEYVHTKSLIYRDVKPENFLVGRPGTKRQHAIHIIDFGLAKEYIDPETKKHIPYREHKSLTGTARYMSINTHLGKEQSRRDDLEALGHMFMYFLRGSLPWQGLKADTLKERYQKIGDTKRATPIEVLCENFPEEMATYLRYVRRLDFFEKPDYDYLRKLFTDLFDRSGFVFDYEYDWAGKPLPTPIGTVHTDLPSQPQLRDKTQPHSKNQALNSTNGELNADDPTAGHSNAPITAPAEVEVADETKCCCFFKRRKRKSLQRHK

[15] = target: Casein kinase II subunit alpha (Homo sapiens) (UniProt P68400); assay: Inhibition of full-length human CSNK2A2 expressed in mammalian system assessed as remaining enzyme activity at 1 uM by KINOMEscan assay; procedure, shortened: as §2
Sequence of Casein kinase II subunit alpha (Homo sapiens) (P68400 whole entry, looked up, canonical isoform): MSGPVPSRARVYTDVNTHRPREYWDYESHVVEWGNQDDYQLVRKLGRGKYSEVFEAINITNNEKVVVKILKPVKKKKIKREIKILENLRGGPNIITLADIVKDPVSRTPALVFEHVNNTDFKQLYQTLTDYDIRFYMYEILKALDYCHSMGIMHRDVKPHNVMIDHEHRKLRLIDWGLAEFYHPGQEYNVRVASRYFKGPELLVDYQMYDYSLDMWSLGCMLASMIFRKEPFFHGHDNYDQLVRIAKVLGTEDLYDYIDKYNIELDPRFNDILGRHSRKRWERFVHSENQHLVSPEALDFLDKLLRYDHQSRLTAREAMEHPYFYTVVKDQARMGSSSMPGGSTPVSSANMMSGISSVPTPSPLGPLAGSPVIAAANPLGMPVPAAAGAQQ

[16] = target: Casein kinase I isoform delta (Homo sapiens) (UniProt P48730); assay: Inhibition of full-length human CSNK1D expressed in bacterial system assessed as remaining enzyme activity at 1 uM by KINOMEscan assay; procedure, shortened: as §2
Sequence of Casein kinase I isoform delta (Homo sapiens) (P48730 whole entry, looked up, canonical isoform): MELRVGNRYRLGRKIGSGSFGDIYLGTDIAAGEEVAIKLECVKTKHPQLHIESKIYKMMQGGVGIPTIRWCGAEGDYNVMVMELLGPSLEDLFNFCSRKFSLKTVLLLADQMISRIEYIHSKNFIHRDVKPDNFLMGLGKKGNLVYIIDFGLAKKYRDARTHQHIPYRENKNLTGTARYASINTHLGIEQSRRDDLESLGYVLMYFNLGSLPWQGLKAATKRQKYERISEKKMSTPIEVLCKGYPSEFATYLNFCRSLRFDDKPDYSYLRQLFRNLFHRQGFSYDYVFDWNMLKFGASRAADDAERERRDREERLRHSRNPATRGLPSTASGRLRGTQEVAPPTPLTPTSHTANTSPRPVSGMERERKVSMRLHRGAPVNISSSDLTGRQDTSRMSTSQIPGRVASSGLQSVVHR

[17] = Drug metabolism in human liver microsomes assessed as compound turnover at 1 uM incubated for 30 mins; type: ADME; details: read-out: Drug metabolism
[18] = Protein binding in rat assessed as as fraction unbound at 5 uM by rapid equilibrium dialysis method; type: ADME; details: plasma
[19] = Clearance in Sprague-Dawley rat at 2 mg/kg, iv; type: ADME, organism-based; details: in vivo; procedure, shortened: as §1
[20] = Oral bioavailability in Sprague-Dawley rat at 5 mg/kg; type: ADME, organism-based; details: in vivo; procedure, shortened: as §1
[21] = Cytotoxicity against human KMS-12-BM cells after 72 hrs by cell titer-glo luminescence assay; type: functional, cell-based
KMS-12-BM = assay: Antitumor activity against human KMS-12-BM cells xenografted in orally dosed SCID-beige mouse administered as qd relative to vehicle control; type: functional, organism-based
Procedure, shortened: (§4)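 Mouse KMS-12-BM xenograft efficacy study running 16 days. Oral dosing once daily at 10, 25, 50 or 100 mg/kg. Tumor volume compared with vehicle-treated controls.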

[22] = Antitumor activity against human KMS-12-BM cells xenografted in SCID-beige mouse at 100 mg/kg, po qd relative to vehicle control; type: functional; details: read-out: TGI; procedure, shortened: as §4
Mus musculus [23] = assay: In vivo inhibition of Pim1/2-mediated BAD protein phosphorylation at Ser-112 in human KMS-12-BM cells xenografted in SCID-beige mouse assessed as pBAD level at 25 mg/kg, po administered as single dose measured after 6 hrs by meso scale discovery assay; type: functional; design: scale not given: the % may be the effect or the level left
Procedure, shortened: (§5)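 KMS-12-BM xenograft mice given a single oral dose of 25, 50 or 100 mg/kg. Tumor Ser-112 pBAD measured at time points through 16 h postdose. EC50 obtained by fitting all individual total plasma concentration–pBAD response data. Unbound value derived from mouse plasma fraction unbound.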

Mus musculus [24] = assay: In vivo inhibition of Pim1/2-mediated BAD protein phosphorylation at Ser-112 in human KMS-12-BM cells xenografted in SCID-beige mouse assessed as pBAD level at 50 mg/kg, po administered as single dose measured after 6 hrs by meso scale discovery assay; type: functional; design: scale not given: the % may be the effect or the level left; procedure, shortened: as §5
Mus musculus [25] = assay: In vivo inhibition of Pim1/2-mediated BAD protein phosphorylation at Ser-112 in human KMS-12-BM cells xenografted in SCID-beige mouse assessed as pBAD level at 25 mg/kg, po administered as single dose measured after 16 hrs by meso scale discovery assay; type: functional; design: scale not given: the % may be the effect or the level left; procedure, shortened: as §5
Mus musculus [26] = assay: In vivo inhibition of Pim1/2-mediated BAD protein phosphorylation at Ser-112 in human KMS-12-BM cells xenografted in SCID-beige mouse assessed as pBAD level at 50 mg/kg, po administered as single dose measured after 16 hrs by meso scale discovery assay; type: functional; design: scale not given: the % may be the effect or the level left; procedure, shortened: as §5
Mus musculus [27] = assay: In vivo inhibition of Pim1/2-mediated BAD protein phosphorylation at Ser-112 in human KMS-12-BM cells xenografted in SCID-beige mouse assessed as pBAD level at 100 mg/kg, po administered as single dose measured after 16 hrs by meso scale discovery assay; type: functional; design: scale not given: the % may be the effect or the level left; procedure, shortened: as §5
Plasma = assay: Free plasma concentration in SCID-beige mouse at 5 uM by LC/MS analysis; type: ADME, cell-free

**Q.** With `Cc1nc2cccc3c2nc1N[C@H](C)/C=C\C[C@H]1CNC(=O)c2cc-3[nH]c21` as the compound, how does the Activity (Mus musculus [1]) read?
**A.** Non-toxic

**Q.** What about the CL (Rattus norvegicus) of the same compound?
**A.** 14%

**Q.** And the IC50 [2]?
**A.** 0.3 nM

**Q.** What about the solubility thermodynamic [3] of the same compound?
**A.** 40 µM (≈ 14.4 µg/mL)

**Q.** And the Activity [4]?
**A.** < 10%

**Q.** What about the Activity [5] of the same compound?
**A.** < 10%

**Q.** And the Activity [6]?
**A.** < 10%

**Q.** What about the Activity [7] of the same compound?
**A.** < 10%

**Q.** What about the Activity [8] of the same compound?
**A.** < 10%

**Q.** And the Activity [9]?
**A.** < 10%

**Q.** What about the Activity [10] of the same compound?
**A.** < 10%

**Q.** And the Activity [11]?
**A.** < 10%

**Q.** And the Activity [12]?
**A.** < 10%

**Q.** And the Activity [13]?
**A.** < 10%

**Q.** What about the Activity [14] of the same compound?
**A.** < 10%

**Q.** And the Activity [15]?
**A.** < 10%

**Q.** And the Activity [16]?
**A.** < 10%

**Q.** What about the metabolised at 0.5 h, 1 µM [17] of the same compound?
**A.** 24%

**Q.** And the fraction unbound at 5 µM [18]?
**A.** 0.007

**Q.** What about the clearance [19] of the same compound?
**A.** 7.83 mL/min/kg

**Q.** And the bioavailability [20]?
**A.** 48%

**Q.** What about the IC50 [21] of the same compound?
**A.** 151 nM

**Q.** What about the TGI (KMS-12-BM) of the same compound?
**A.** Dose-dependent effect

**Q.** And the inhibition in vivo at 100 mg/kg [22]?
**A.** 100%

**Q.** What about the Activity (Mus musculus [23]) of the same compound?
**A.** 35%

**Q.** And the Activity (Mus musculus [24])?
**A.** 60%

**Q.** And the Activity (Mus musculus [25])?
**A.** 0%

**Q.** And the Activity (Mus musculus [26])?
**A.** 8%

**Q.** And the Activity (Mus musculus [27])?
**A.** 53%

**Q.** What about the “Cp(f)” value (Plasma) of the same compound?
**A.** 30 nM
